Data set [1] concerns Rattus norvegicus. The experiment in a line: In vivo intrinsic activity against rat aorta and value was reported as factor between the hypertensin and the compound. It is filed as functional. The essentials: (§1)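 Male Wistar rats (~250 g) are anesthetized with urethane 1.4 g/kg sc, with jugular vein and carotid artery cannulated. Peptides are diluted in 0.9% saline from 1 mg/mL aqueous stocks and injected intravenously. Arterial blood pressure is recorded through the carotid cannula with a pressure transducer.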

Data set [2] is filed under the species Oryctolagus cuniculus. The data set can be described thus: In vitro intrinsic activity was determined against rabbit aorta and time taken to ralax maximally contracted tissue to 25% was reported. Format: functional. Details: unit not given beside the values. The essentials:
(§2)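 Aortic strips are held in an aerated (95% O2/5% CO2) bath under 2.0 g tension after a 60–90 min equilibration. At maximal agonist contraction, unbound peptide is removed by several washes and the time for tension to fall back toward the pre-contraction level is recorded. Peptides are diluted in 0.9% saline from 1 mg/mL aqueous stocks immediately before use.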

Data set [3] is filed under the species Oryctolagus cuniculus. The data set can be described thus: In vitro intrinsic activity against rabbit aorta and value was reported as factor between the hypertensin and the compound. It is filed as functional. In a few lines:
(§3)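 Isolated aortic tissue in a bath aerated with 95% O2/5% CO2 under 2.0 g initial tension, readjusted during a 60–90 min equilibration with bath fluid changed every 10–15 min. Concentrations are final bath concentrations. Peptides are kept as 1 mg/mL stocks in distilled water at -20 °C for up to 14 days and diluted in 0.9% saline just before use.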

Data set [4] deals with Rattus norvegicus. The experiment in a line: In vivo intrinsic activity was determined against rat aorta and percent increase in blood pressure was reported. It is filed as functional. In a few lines:
as §1

Data set [5] is filed under the species Oryctolagus cuniculus. The experiment in a line: In vitro intrinsic activity was determined against rabbit aorta and percent increase in blood pressure was reported. It is filed as functional.
Data set [6] is filed under the species Oryctolagus cuniculus. The experiment in a line: In vitro intrinsic activity was determined against rabbit aorta and expressed as alpha E. It is filed as functional. In a few lines: as §3
The species entered for data set [7] is Oryctolagus cuniculus. The experiment in a line: In vitro intrinsic activity was determined against rabbit aorta and expressed as factor F at t3/4. It is filed as functional.
The species named for data set [8] is Oryctolagus cuniculus. The experiment in a line: In vitro intrinsic activity was determined against rabbit aorta and expressed as factor F at t1/2. It is filed as functional.
The species named for data set [9] is Oryctolagus cuniculus. The experiment in a line: In vitro intrinsic activity was determined against rabbit aorta and time taken to ralax maximally contracted tissue to 50% was reported. Format: functional. The essentials:
as §2

The species entered for data set [10] is Oryctolagus cuniculus. The data set can be described thus: In vitro intrinsic activity was determined against rabbit aorta and expressed as negative logarithm of half maximal dose. In a few lines: as §3

Take `CCCN(CCC)C(=O)C[C@H](N)C(=O)N[C@@H](CCCN=C(N)N)C(=O)N[C@H](C(=O)N[C@@H](Cc1ccc(O)cc1)C(=O)N[C@H](C(=O)N[C@@H](Cc1c[nH]cn1)C(=O)N1CCC[C@H]1C(=O)N[C@@H](Cc1ccccc1)C(=O)O)[C@@H](C)CC)C(C)C` [listing 1 of 2 here]: the “Activity Factor” value in the data set with Rattus norvegicus [1] was found to be 11.1. The molecule also registered a T3/4 in the data set listed under Oryctolagus cuniculus [2] of 44. The Activity in the data set filed under Oryctolagus cuniculus [3] came out at 6.3. Further, the “Increase in blood pressure” value is given as 9% with Rattus norvegicus [4] and 16% in the data set filed under Oryctolagus cuniculus [5]. In addition, in the data set listed under Oryctolagus cuniculus [6], the “Alpha E” value is 1. In the data set listed under Oryctolagus cuniculus [7], this molecule displayed an F3/4 of 5.1. For the same molecule, in the data set filed under Oryctolagus cuniculus [8], the F1/2 is listed as 3.7.

Molecule `CC[C@H](C)[C@H](NC(=O)[C@H](Cc1ccc(O)cc1)NC(=O)[C@@H](NC(=O)[C@H](CCCN=C(N)N)NC(=O)[C@@H](N)CC(=O)N(C)C)C(C)C)C(=O)N[C@@H](Cc1c[nH]cn1)C(=O)N1CCC[C@@H]1C(=O)N[C@@H](Cc1ccccc1)C(=O)O` showed a T1/2 in the data set listed under Oryctolagus cuniculus [9] of 6.7.

As to `CCCN(CCC)C(=O)C[C@H](N)C(=O)N[C@@H](CCCN=C(N)N)C(=O)N[C@H](C(=O)N[C@@H](Cc1ccc(O)cc1)C(=O)N[C@H](C(=O)N[C@@H](Cc1c[nH]cn1)C(=O)N1CCC[C@@H]1C(=O)N[C@@H](Cc1ccccc1)C(=O)O)[C@@H](C)CC)C(C)C`, in the data set filed under Oryctolagus cuniculus [9], the T1/2 was found to be 18.7.

As for H-NRVYIHPF-OH, in the data set listed under Oryctolagus cuniculus [10], the pD2 stood at 7.73. For the same molecule, in the data set filed under Oryctolagus cuniculus [9], the T1/2 turned out to be 5. For the same molecule, the “Activity Factor” value in the data set on Rattus norvegicus [1] is listed as 1. Besides, in the data set listed under Oryctolagus cuniculus [2], the T3/4 is recorded as 8.7. Also, the Activity in the data set filed under Oryctolagus cuniculus [3] was determined as 1. In addition, the “Increase in blood pressure” value in the data set on Rattus norvegicus [4] and in the data set filed under Oryctolagus cuniculus [5] was 100% in each case. Further, in the data set listed under Oryctolagus cuniculus [6], the “Alpha E” value stood at 1. In the data set filed under Oryctolagus cuniculus [7], this molecule came in with an F3/4 of 1. In addition, the F1/2 in the data set listed under Oryctolagus cuniculus [8] came to 1.

As for `CC[C@H](C)[C@H](NC(=O)[C@H](Cc1ccc(O)cc1)NC(=O)[C@@H](NC(=O)[C@H](CCCN=C(N)N)NC(=O)[C@@H](N)CC(=O)N(C(C)C)C(C)C)C(C)C)C(=O)N[C@@H](Cc1c[nH]cn1)C(=O)N1CCC[C@H]1C(=O)N[C@@H](Cc1ccccc1)C(=O)O` [listing 1 of 2 here], the pD2 in the data set filed under Oryctolagus cuniculus [10] is 6.69.

Molecule `CCCN(CCC)C(=O)C[C@H](N)C(=O)N[C@@H](CCCN=C(N)N)C(=O)N[C@H](C(=O)N[C@@H](Cc1ccc(O)cc1)C(=O)N[C@H](C(=O)N[C@@H](Cc1c[nH]cn1)C(=O)N1CCC[C@H]1C(=O)N[C@@H](Cc1ccccc1)C(=O)O)[C@@H](C)CC)C(C)C` [listing 2 of 2 here] yielded a pD2 in the data set filed under Oryctolagus cuniculus [10] of 6.93.

For `CC[C@H](C)[C@H](NC(=O)[C@H](Cc1ccc(O)cc1)NC(=O)[C@@H](NC(=O)[C@H](CCCN=C(N)N)NC(=O)[C@@H](N)CC(=O)N(C(C)C)C(C)C)C(C)C)C(=O)N[C@@H](Cc1c[nH]cn1)C(=O)N1CCC[C@@H]1C(=O)N[C@@H](Cc1ccccc1)C(=O)O`, the T1/2 in the data set listed under Oryctolagus cuniculus [9] was 14.3.

Regarding `CC[C@H](C)[C@H](NC(=O)[C@H](Cc1ccc(O)cc1)NC(=O)[C@@H](NC(=O)[C@H](CCCN=C(N)N)NC(=O)[C@@H](N)CC(=O)N(C(C)C)C(C)C)C(C)C)C(=O)N[C@@H](Cc1c[nH]cn1)C(=O)N1CCC[C@H]1C(=O)N[C@@H](Cc1ccccc1)C(=O)O` [listing 2 of 2 here], in the data set with Rattus norvegicus [1], the “Activity Factor” value turned out to be 14.3. Further, the T3/4 in the data set listed under Oryctolagus cuniculus [2] came out at 36.7. Also, the Activity in the data set listed under Oryctolagus cuniculus [3] is given as 11. The results for the “Increase in blood pressure” value with Rattus norvegicus [4] and in the data set filed under Oryctolagus cuniculus [5] were 7% and 9%, respectively. For the same molecule, the “Alpha E” value in the data set listed under Oryctolagus cuniculus [6] is 1. For the same molecule, the F3/4 in the data set filed under Oryctolagus cuniculus [7] was 4.2. Further, in the data set listed under Oryctolagus cuniculus [8], the F1/2 was determined as 2.9.

On to `CC[C@H](C)[C@H](NC(=O)[C@H](Cc1ccc(O)cc1)NC(=O)[C@@H](NC(=O)[C@H](CCCN=C(N)N)NC(=O)[C@@H](N)CC(=O)N(C)C)C(C)C)C(=O)N[C@@H](Cc1c[nH]cn1)C(=O)N1CCC[C@H]1C(=O)N[C@@H](Cc1ccccc1)C(=O)O` [listing 1 of 2 here], for which, in the data set listed under Oryctolagus cuniculus [10], the pD2 is 7.39.

Consider `CC[C@H](C)[C@H](NC(=O)[C@H](Cc1ccc(O)cc1)NC(=O)[C@@H](NC(=O)[C@H](CCCN=C(N)N)NC(=O)[C@@H](N)CC(=O)N(C)C)C(C)C)C(=O)N[C@@H](Cc1c[nH]cn1)C(=O)N1CCC[C@H]1C(=O)N[C@@H](Cc1ccccc1)C(=O)O` [listing 2 of 2 here], for which the “Activity Factor” value in the data set with Rattus norvegicus [1] is 3.3. Besides, the T3/4 in the data set filed under Oryctolagus cuniculus [2] was 20. The molecule further had an Activity in the data set listed under Oryctolagus cuniculus [3] of 2.2. Moreover, the “Increase in blood pressure” value in the data set with Rattus norvegicus [4] is 30%; in the data set listed under Oryctolagus cuniculus [5] it was 46%. In addition, in the data set filed under Oryctolagus cuniculus [6], the “Alpha E” value is listed as 1. In the data set listed under Oryctolagus cuniculus [7], the F3/4 is given as 2.3. For the same molecule, the F1/2 in the data set filed under Oryctolagus cuniculus [8] amounted to 1.3.

For the origin of these results see ChEMBL document CHEMBL1121786, “Studies on position 1 of angiotensin II: effects on affinity and duration of action from alkyl amide substitution” (J Med Chem, 1981).
